Test system: MS2 coat protein
Assay: apparent Kd, MS2 coat protein; higher = weaker binding; RNA-MaP array; FMN 200 µM where present
Method in brief: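 Each design was made on Illumina sequencing-chip clusters by stalled E. coli RNA polymerase and titrated with SNAP-549-labelled MS2 coat protein from 0.7 or 1.5 nM, doubling to 3 µM, in the absence and then the presence of constant ligand. The buffer was 100 mM Tris-HCl pH 7.5, 80 mM KCl, 4 mM MgCl2, BSA, DTT, yeast tRNA and Tween-20. The apparent Kd is the median of filtered per-cluster fits of binding curves, with green signal normalised to red-channel RNA signal and control-cluster median Fmax.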

[1] = designed as: ON switch for flavin mononucleotide, no ligand
[2] = ligand present: flavin mononucleotide, designed as: ON switch for flavin mononucleotide
[3] = designed as: OFF switch for flavin mononucleotide, no ligand
[4] = ligand present: flavin mononucleotide, designed as: OFF switch for flavin mononucleotide

Row | Sequence | apparent Kd [1] | apparent Kd [2] | apparent Kd [3] | apparent Kd [4]
1 | GAACGUGACAUGAGGAUCACCCAUGUUGCCUUGGCCAGGUCGUAGGAUAUCCUGUUGAUUAAUUUGGAGAAGGGCGACUGGGAG | 33.5 nM | 12.9 nM |  | 
2 | AGUGGUGAGCAAGGAUAUCGCCACUGCGUGACCUCACAACGGAUACAUGAGGAUCACCCAUGUGGCGAGAAGGUGCGGGAACGG |  |  | 28.1 nM | 36.9 nM
3 | UGAUACAUGAGGGUCUCCCAUGACAUGAGGAUCACCCAUGUGCAGGAUAUACGUGUGAUAAUAUAGUAGAAGGGCAGUCUAUGU |  |  | 345 nM | 577 nM
4 | UUUAGUUCAGGAUAUGUAGAUUUUAACAUGAGGAUCACCCAUGUAGAUCCUGAAUUAACUACAGAAGGGAACAUUU |  |  | 19.8 nM | 88.6 nM
5 | GCCUCACAUGAGGAUCACCCAUGUCAGGAUAUAGGAGGCAGUAGAUAUCCUACCGCCGCUAGAAGGGACUGGCA |  |  | 49.1 nM | 131 nM
6 | GCCAUCGCAUGAGGAUAUGCUCCCGUUUCGGGAGCAGAAGGCAUGUAAUAAGACAUGAGGAUCACCCAUGUAGUUAAGAUGGCA | 7.36 nM | 5.32 nM |  | 
7 | GAUUGACAUGAGGAUCACCCAUGUGAGGAUAUCGGCCGGACCUUGUUAGCUUCCAUCGCGAGAAGGCACAUAGG |  |  | 28.1 nM | 37.1 nM
8 | UUGGACGUCGUAGGAUAUGUAGGAAAUUCCUACAUGAGGAUCACCCAUGUUGACAUGGAAGAAGGACAGAAGGACGAUGUCCAU | 262 nM | 12.4 nM |  | 
9 | AAGAGCGAUUCUCCCUUCCUACAUGAGGAUCACCCAUGUACGAGAAGGCGCCGUGUAUACAACGGUGAGGAUAUCGUGCGUUAC |  |  | 4.64 nM | 4.91 nM
10 | AAUCUGUCGGUAGGAUAUCAGUUAGGAGAGCCGACAUGAGGAUCACCCAUGUACAGAAUCAAGGGUGAGAAGGACCGGGUAGUA | 114 nM | 111 nM |  | 
11 | CACGAUCAUGUAGGAUAUAUACUGGAAUACAGUAUAGAAGGACAUGAGGAUCACCCAUGUUAAGUGCCUCCAAGUAAGAUCGUG |  |  | 17 nM | 23 nM
12 | UGUGUGUGACAGGAUAUGCAGGUUAUGAGACGGGUAGAAGGGUCUACAUGAGGAUCACCCAUGUGGCCGGUUGG |  |  | 18 nM | 16.9 nM
13 | UAUUUUGAAGUAGGAUAUCAACACACAUGAGGAUCACCCAUGUUAGAUGUGGAUGUUGUAUGUUAUGAGAAGGACUUCGAUUCG |  |  | 20.6 nM | 76.4 nM
14 | GUAGCAUACAGAGGAUAUUCAAACGACAAAAGUCGACAUGAGGAUCACCCAUGUGGCGAAAGCCGGGAGAAGGCUGAAUGCUAC | 15 nM | 12 nM |  | 
15 | CCAGCGUAUGUGAGGAUAUGCUGGUCCUUGGAUCAGCAGAAGGCACAUGAGGAUCACCCAUGUGGAAUCGUUGG |  |  | 23.5 nM | 92.1 nM
16 | CGUGACGACAUAGGAUAUUGAUACAUGAGGAUCACCCAUGUCAACCAUUUAUCUCAAAUUGUUGACAAGAAGGAUGUGGUCACG | 263 nM | 13.6 nM |  | 
17 | CGACGAGUGGAGAAGGACUUUGACUAGCACAGGGUAGGAUAUCCACAUGAGGAUCACCCAUGUAGGAUACUUAUUGGGCCGCCU |  |  | 6.96 nM | 22.8 nM
18 | GUGAAGAUAUCAGGAUAUCUAUUUCCUACAUGAGGAUCACCCAUGUAGGUGAUCAGCCGAGUAAAGGAGAAGGGAUAUCUUUAC | 23.6 nM | 10.1 nM |  | 
19 | AUACGUGAGAAGGAUAUCACUCGCCAGAGGCGAUGAGAAGGUUUCACAUGAGGAUCACCCAUGUGCUCUUCUAG |  |  | 32 nM | 75.1 nM
20 | GGAUCGAGUGUGAGGAUAUGCUGGUCCUUGGAUCAGCAGAAGGCACAUGAGGAUCACCCAUGUGGUAACGGUCC |  |  | 190 nM | 537 nM
21 | AAAGACAGAGGAUAUGCACGCCGACCCGGGCGGGAAGUCGGACAUGAGGAUCACCCAUGUAGAAGGCUGAGAAA |  |  | 11.3 nM | 14.8 nM

Row | Sequence | apparent Kd [1] | apparent Kd [2] | apparent Kd [3] | apparent Kd [4]
22 | GCGCGAAGCUAGGAUAUGGGAGCCGAAAGGCUCCCAGAAGGAGCCACAUGAGGAUCACCCAUGUGGUGAUCCUG |  |  | 18.6 nM | 38.6 nM
23 | AAAACUGCUCAGGAUAUUUGUGUGUCAGGGCAUAAAGAAGGGAGCACAUGAGGAUCACCCAUGUGUUGGGUUCC |  |  | 98.5 nM | 149 nM
24 | AGUGCGUAUGUGAGGAUAUGCUGGUCCUUGGCUCGGCAGAAGGCACAUGAGGAUCACCCAUGUGGUGUCGUACU |  |  | 239 nM | 47.1 nM
25 | AGUGCGUAUGUGAGGAUAUGCUGGUCCUUGGAUCGGCAGAAGGCACAUGAGGAUCACCCAUGUGGUGUCGUACU |  |  | 381 nM | 20 nM
26 | AUCAUGUCAGGAUAUGUGAUAUGGAUCUUCGGAUCAAGUUCACAGAAGGGACAUGAGGAUCACCCAUGUCGAAC |  |  | 50.6 nM | 91.7 nM
27 | AAGAAACAUGAGGAUCACCCAUGUGAGGAUAUGUAAAAGAAAAGAAAAUAAAGAAGAAACAGAAGGCACAAAGG |  |  | 40.2 nM | 64.4 nM
28 | GAUAGGACAGAGAAGGACAUAGCUAGAGAUACUAGCAUAAGAACUUCAACAUGAGGAUCACCCAUGUAGGAUAUCUGUCCUAUC |  |  | 6.88 nM | 8.76 nM
29 | ACUGCCCGAGAGAAGGGAACAUGAGGAUCACCCAUGUUACCUCACCUGGUGACGGAACUCCAAGUUCAGGAUAUCUCGAACGGU |  |  | 5.23 nM | 6.51 nM
30 | GCGUUGAUGUAGAAGGUACAUGAAUAUAUUUAAUACCUCAAGUAACAUGAGGAUCACCCAUGUAGUAAGGAUAUACAUGAACGC | 88.6 nM | 56.1 nM |  | 
31 | GUCAUACAUGAGGAUCACCCAUGUAAGGAUAUGCUAGCGGUCGGAAGAAUGACUGCUAGCAGAAGGUACAUGAU |  |  | 64.1 nM | 121 nM
32 | AACAGGACAGGAUAUACAUGAGGAUCACCCAUGUGAGAAUUAAGUAGAUUGCCACAGAGUAGAAGGGUCCUGGA |  |  | 66.6 nM | 91.2 nM
33 | GUACUUGUGCAGAAGGGCAUUGAUUUAGGUUGUUAGGUUGAUCAGAUAUGCAGGAUAUGCUAUACAUGAGGAUCACCCAUGUUC | 92 nM | 11.7 nM |  | 
34 | AAAAGACAUGAGGAUCACCCAUGUCAAGACGUGGGAGGAUAUGUAUGGAAACCAGACUGUACAGAAGGCCUCUGUC | 57 nM | 70.5 nM |  | 
35 | ACUUUAGUAUCACAUGUAUUACAUGAGGAUCACCCAUGUUACUAGGAUAUGUAUUAGAAUUUACAACAGAAGGAGUUAAUUUGU |  |  | 7.92 nM | 7.59 nM
36 | GCUUUAUAGAUCCAUUUUAACAACAUGAGGAUCACCCAUGUGCAGGAUAUCGUUUGUUUUAUAUUCGAGAAGGGCAAAUUCAUC |  |  | 37.9 nM | 93.1 nM
37 | AAGACACAUGAGGAUCACCCAUGUCAAGAGAGACGAGGAUAUCUGAAUUAAUUAAAUUAAGGAGAAGGCGUGAAAA | 78.9 nM | 30.9 nM |  | 
38 | AAGAGACAUCAGAAGGGAGCCCGAACGCGCGGCUCAGGAUAUGAGAUCUUAUGUAGUACGACAUGAGGAUCACCCAUGUCCGCG | 28.2 nM | 8.05 nM |  | 
39 | ACAUUUUAUGCAGGAUAUUGACUUUGGAUUAAACAAGAAGGGCAUUACAUGAGGAUCACCCAUGUUUUAUUGGUAUAUAAGUUC |  |  | 13.9 nM | 17.1 nM
40 | GAAUUAAUGAUCCAAUUUUACAACAUGAGGAUCACCCAUGUGCAGGAUAUCGUGUGUUUUAUAUUCGAGAAGGGCAAAUACAUU |  |  | 161 nM | 287 nM
41 | GUACUACAUGAGGAUCACCCAUGUACAAAGGUACGAGGAUAUGCAUGUACGAAAGUAUAUGCAGAAGGCGUAGUAC | 25.8 nM | 21.7 nM |  | 
42 | UGGUAACAUGAGGAUCACCCAUGUCAAGAGAAUCAAGGAUAUGGUAAGUAAUAAGAGAAUCUAGAAGGUGAAGUUG | 96.2 nM | 69.1 nM |  | 

Source: the EternaBench riboswitch data
